HDAC3 inhib: blocks human histone deacetylase 3; recombinant HDAC3, fluorogenic peptide/trypsin coupled, fluorescence; O15379; inhibition, % at 8.3 µM; hit rate 0.15% among 320,000; AID 2718; in the data active means inhibition above about 26%, passing the limit was not always enough
Target sequence (O15379 whole entry, looked up): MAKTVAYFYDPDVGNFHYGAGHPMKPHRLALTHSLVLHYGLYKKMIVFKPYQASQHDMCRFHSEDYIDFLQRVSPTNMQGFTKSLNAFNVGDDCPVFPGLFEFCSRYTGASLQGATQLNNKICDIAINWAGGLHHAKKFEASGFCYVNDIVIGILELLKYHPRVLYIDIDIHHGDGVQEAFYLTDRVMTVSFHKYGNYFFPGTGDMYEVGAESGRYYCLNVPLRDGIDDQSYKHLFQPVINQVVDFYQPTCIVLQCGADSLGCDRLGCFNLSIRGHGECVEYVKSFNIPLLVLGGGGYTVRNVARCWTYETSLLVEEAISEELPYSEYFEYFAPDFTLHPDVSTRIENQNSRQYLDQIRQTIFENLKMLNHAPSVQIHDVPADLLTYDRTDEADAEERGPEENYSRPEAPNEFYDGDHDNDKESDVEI
FAS-TE inh: inhibitors of human fatty acid synthase thioesterase domain; hit rate 0.67% among 360,000; AID 602261; P49327; recombinant FAS-TE, OMFH fluorogenic substrate, fluorescence endpoint; inhibition, % at 15 µM;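 active means compounds whose normalised, plate-corrected inhibition of enzyme fluorescence in the single-dose primary screen is 50% or more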;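 further: 0% = DMSO with enzyme and 100% = substrate without enzyme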
UCH37 DUB inh: blocks the human deubiquitinase UCH37 | inhibition, % (no concentration beside the values) | AID 588478 | Q9Y5K5 | purified proteasome/UCH37, Ub-AMC cleavage fluorescence | hit rate 0.33% among 330,000;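 active means mean inhibition over replicate wells above about 20%, limit read from the data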;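 further: 0% = compound-free wells with enzyme and 100% = wells lacking proteasome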
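Signal – fluorescence, ex 355 nm, em 460 nm · System – Proteasome-bound UCH37 · Input – 0.15 nM proteasome as dispensed · Timing – 30 min preincubation with enzyme, 25 min cleavage at room temperature · Read-out basis – percent inhibition of cleavage signal versus uninhibited and no-proteasome wells · Medium – Tris-HCl pH 7.4 with ATP-MgCl2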
Rtt109 Vps75: blocks Candida albicans Rtt109/Vps75 acetyltransferase activity | Q5AAJ8 | purified Rtt109/Vps75, ThioGlo CoA-SH fluorescence, 4 h | inhibition, % at 34.9 µM | hit rate 0.16% among 330,000 | AID 540336;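 active means inhibition of at least 50% in every replicate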
PfM18AAP inh: blocks P. falciparum M18 aspartyl aminopeptidase; recombinant PfM18AAP, H-Glu-NHMec fluorogenic cleavage; AID 1822; hit rate 1.2% among 290,000; inhibition, % at 7.35 µM;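 active means inhibition above the campaign mean inhibition over all tested compounds plus 3 SD, cut at about 28% in these data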;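 further: 0% = plate median of test compound wells and 100% = 2 mM ZnCl2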
ALR H2O2 inh: inhibitors of human sulfhydryl oxidase ALR; P55789; purified ALR, DTT oxidation, H2O2 HRP-luminol luminescence; inhibition, % (no concentration beside the values); hit rate 3.8% among 290,000;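 active means mean replicate inhibition above about 79%, with every replicate also reaching it, limit read from the data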
Target sequence (P55789 whole entry, looked up): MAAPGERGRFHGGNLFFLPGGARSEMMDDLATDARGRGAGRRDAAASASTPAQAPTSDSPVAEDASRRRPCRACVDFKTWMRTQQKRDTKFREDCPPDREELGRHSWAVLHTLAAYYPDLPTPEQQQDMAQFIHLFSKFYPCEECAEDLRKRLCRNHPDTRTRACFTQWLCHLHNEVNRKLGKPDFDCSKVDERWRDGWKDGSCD
Numbers without * were called inactive; ? = inconclusive; . = no result shown. A selection: hits, their analogues and other compounds. The true share with any hit is near 4.6%.

SMILES | HDAC3 inhib | FAS-TE inh | UCH37 DUB inh | Rtt109 Vps75 | PfM18AAP inh | ALR H2O2 inh
O=C(COc1ccc(Nc2ccccc2)cc1)OCC(=O)N1CCCCC1 | . | -2 | 4 | 1 | 29* | .
O=C(NNC(=S)NC(=O)c1ccccc1)c1ccc(O)cc1 | 6 | -5 | 6 | -2 | 19 | 99*
N#Cc1c(NC(=O)CSc2n[nH]c(N)n2)oc(-c2ccccc2)c1-c1ccccc1 | -2 | -205 | 3 | 10 | 26 | 79*
CCC(C)Nc1nc2c(c(=O)n(C)c(=O)n2C)n1Cc1cccc(C)c1 (stereo unspecified) | -3 | -3 | 3 | 2 | -3 | 97*
Cc1cccc(N2CC(C(=O)NCCC3=CCCCC3)CC2=O)c1C (stereo unspecified) | 0 | 1 | 23* | 18 | . | -4
COc1ccc(NC(=S)Nc2ccc3cn[nH]c3c2)cc1 | -7 | -26 | 1 | -15 | 9 | 100*
N=c1n(CCN2CCCCC2)c2ccccc2n1CC(O)c1ccc(Cl)c(Cl)c1 (stereo unspecified) | -7 | 10 | 16 | 58* | 13 | -16
C/C(C=NNC(=O)Cc1cccn1C)=C/c1ccco1 | . | . | 10 | . | . | .
NC(=O)NN=Cc1cn(CC(=O)Nc2ccc(F)cc2)c2ccccc12 | . | . | -2 | . | . | .
CC(C)(NO)C(=NO)c1ccc(Br)cc1 | . | . | 5 | . | . | .
COc1ccc(NC(=S)Nc2ccc(Oc3ccccc3)cc2)cc1 | -4 | 4 | 0 | 12 | -5 | -2
O=C(NN=Cc1ccccn1)c1ccco1 | . | . | 6 | . | . | .
CC(=O)Nc1ccc(NC(=O)CSc2ncc(C(=O)Nc3ccc(Cl)cc3)c(=O)n2C)cc1 | 1 | -1 | -19 | . | . | 99*
CNC(=O)CSc1nnnn1-c1cc(C)ccc1C | 4 | 4 | 0 | 2 | -3 | -5
COc1ccc(OC)c(/C(C)=N/Nc2ccc(C(=O)O)cc2)c1 | ? | -6 | . | . | 27 | 99*
COc1ccc(/C=C/C(=O)Oc2cccc(C=NNC(=O)COc3c(C)cccc3C)c2)cc1 | . | . | -2 | . | . | .
Cc1[nH]c(=O)[nH]c(=O)c1C=NNC(=O)CCCCCNC(=O)OC(C)(C)C | . | . | 5 | . | . | .
CC(c1ccccc1)n1c(N2CCNCC2)nc2c1c(=O)[nH]c(=O)n2C (stereo unspecified) | -2 | -5 | 1 | 65* | -6 | -8
CCOc1nc(-c2ccc(Cl)cc2Cl)ccc1C#N | -1 | 25 | 0 | -1 | -1 | -18
Cc1sc(Cc2nc(O)cs2)nc1-c1ccccc1 | 4 | -2 | . | -9 | 1 | 97*
Cc1ccc(NC(=O)CSCC(=O)Nc2ccc(N3CCOCC3)cc2N2CCOCC2)cc1 | . | -5 | 2 | -14 | . | .
COC(=O)c1ccc(OC(=O)CCS(=O)(=O)c2ccc(C)cc2)cc1 | -8 | 12 | 0 | 3 | . | 96*
Cn1c(=O)[nH]c(=O)c2c1nc(N1CCCC1)n2CC(O)COc1ccccc1 (stereo unspecified) | 5 | -5 | 4 | -11 | -5 | 95*
COc1cc(C=NNC(=O)c2nnn(-c3nonc3N)c2C(C)C)ccc1OCc1ccccc1 | . | . | -26 | . | . | .
CC(=NNC(=O)c1cccc(F)c1)c1cccc(NC(=O)c2ccc(F)cc2)c1 | . | . | 4 | . | . | .
SMILES | HDAC3 inhib | FAS-TE inh | UCH37 DUB inh | Rtt109 Vps75 | PfM18AAP inh | ALR H2O2 inh
Cc1cccc(N2CCN(C(=O)CCn3c(=O)[nH]c4ccsc4c3=O)CC2C)c1 (stereo unspecified) | 6 | -1 | 4 | 4 | 5 | 99*
Cc1cccc(N2CCN(C(=O)c3ccc(CS(=O)(=O)c4ccccc4C)o3)CC2C)c1 (stereo unspecified) | 9 | 14 | 3 | -5 | 2 | 95*
CC1CN(C)C(C)CC1=NOc1ccccc1[N+](=O)[O-] (stereo unspecified) | . | . | 8 | . | . | .
COC(=O)c1[nH]c2ccc(Cl)cc2c1NC(=O)C1CC1 | -14 | -2 | . | 1 | -6 | -9
Cn1cc(CNC(=O)c2cc(COc3ccc4c(c3)CCCC4)on2)cn1 | -1 | -35 | 2 | 9 | 30* | 33
c1cc(CNc2ccc(N3CCOCC3)cc2)ccn1 | -2 | -2 | 2 | -5 | 0 | 99*
CC(C)c1ccc(NC2CCCN(C(=O)CCn3cnnn3)C2)cc1 (stereo unspecified) | -2 | -3 | -1 | 13 | 2 | 67
O=C(N/N=C/c1ccc(OC(=O)c2ccccc2)c([N+](=O)[O-])c1)c1ccc(O)cc1 | 11 | -2 | . | 6 | 6 | 94*
Cn1cnnc1SCc1ccc(C(=O)NN=Cc2cccs2)cc1 | . | . | 10 | . | . | .
O=C(Cn1nc(C(F)F)cc1C(F)F)NNC(=S)Nc1ccc(F)cc1 | 10 | -4 | 0 | -13 | 5 | 29
O=C(NN=Cc1cccc([N+](=O)[O-])c1)c1ccc2c(c1)OCCO2 | . | . | 4 | . | . | .
CS(=O)(=O)Oc1ccc(Br)c2cccnc12 | 4 | -9 | 3 | 4 | -7 | -17
COC(=O)C1=C(C)NC(=S)NC1c1ccc(-c2cccc(Cl)c2)o1 (stereo unspecified) | 29* | -6 | -2 | 1 | 13 | 1
COc1cc(/C=N/NC(=O)c2cc(C3CC3)[nH]n2)ccc1O | . | -5 | . | -3 | 0 | 99*
CCOc1ccc(CN(C)C(=O)c2ccc3ccccc3n2)cc1 | -4 | 2 | 0 | -7 | 2 | -53
Cc1ccc(OCCOC(=O)c2sc(=S)n(C)c2C)cc1 | -2 | 58* | -1 | -5 | 5 | 1
Cc1nn(C)c(C)c1C=NO | . | . | -1 | . | . | .
Cn1c(C(=O)NCc2cccnc2)cc2sc(Cl)cc21 | 13 | 0 | -3 | 2 | 7 | 94*
COc1ccc(C/C(C)=N/Nc2nc(C)cc(=O)[nH]2)cc1 | -6 | -4 | . | -1 | 31* | 2
CC(CC(=O)Nc1ccc2ccccc2c1)=NNC(=O)c1ccc(O)c(O)c1 | . | . | -2 | . | . | .
C=CCNC(=O)/C(C#N)=C/c1ccc(C)o1 | 3 | -4 | 22* | -3 | 2 | -10
COC(=O)NCC(c1ccco1)N1CCN(c2ccc(OC)cc2)CC1 (stereo unspecified) | 6 | -5 | 3 | 5 | -4 | 89*
O=C(NCCC1=CCCCC1)c1ccc(Cl)c(S(=O)(=O)Nc2ccccc2)c1 | 6 | 16 | 13 | . | -13 | .
Cc1cc(N2CCCC2)ccc1NC(=O)CN1C(=O)NC2(CCCCC2)C1=O | 4 | -8 | 0 | -4 | . | 93*
CCC1=NN2C(=N)/C(=C/c3c(C)nn(-c4ccccc4)c3Cl)C(=O)N=C2S1 | 3 | 3 | -1 | 5 | 0 | 54
NC(=O)c1cccc2c3c([nH]c12)CCCC3 | -1 | -5 | 0 | -27 | 2 | -14
Cc1ccccc1N=Nc1c(C)[nH]n(-c2ccccc2)c1=O | . | . | 8 | . | 1 | .
